# According to publication PMC2813939 (Neuropsychopharmacology : official publication of the …, 2009):
# Where “and” joins values, the source holds several entries; their conditions need not be identical. Equal values may be shown once. Read-outs that look alike come from different tables or passages of the source.
# Key:
# [1] = cited from earlier work
# [2] = biological target: T1, human D2 receptor (short isoform, D2S) (Homo sapiens, UniProt P14416); test: cell-based; assay type: binding
# [3] = biological target: T1, human D2 receptor (short isoform, D2S); assay type: binding
# [4] = biological target: T1, human D2 receptor (short isoform, D2S); assay type: binding; remark: listed apart in the source
# [5] = test system: GRK2; test: Western blot of tetracycline-induced GRK2 expression in triple-transfected cells; assay type: cell-based, bovine; settings: tetracycline 1 μg/ml 24 h; triple-transfected cells vs untreated cells; n=3
# Method in brief: (§1)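 T-REx-293 cells stably triple-transfected with D2S receptor, tetracycline-inducible GRK2 and arrestin3; tetracycline 1 μg/ml (final) or vehicle 24 h at 36 °C. Lysed in 1% dodecyl maltopyranoside/PBS with protease inhibitors and N-ethylmaleimide; 20 μg protein run on 7.5% SDS-PAGE, PVDF. Rabbit polyclonal primaries 1 h RT (anti-GRK2 1:1000; anti-arrestin3 1:500), HRP anti-rabbit 1:15,000; ECL-Plus imaging and quantitation; % increase versus untreated cells.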
# [6] = test system: arrestin3; assay type: cell-based, rat; settings: tetracycline 1 μg/ml 24 h; triple-transfected cells vs untreated cells; n=2
# Method in brief: as §1
# [7] = internalized (Q+/MTSET+) vs surface (Q-/MTSET-)
# [8] = read-out: Internalized D2 receptor (Q+/MTSET+) KI(i)
# [9] = read-out: Surface D2 receptor (Q-/MTSET-) KI(s)
# T1 sequence (P14416 1-414 isoform P14416-2): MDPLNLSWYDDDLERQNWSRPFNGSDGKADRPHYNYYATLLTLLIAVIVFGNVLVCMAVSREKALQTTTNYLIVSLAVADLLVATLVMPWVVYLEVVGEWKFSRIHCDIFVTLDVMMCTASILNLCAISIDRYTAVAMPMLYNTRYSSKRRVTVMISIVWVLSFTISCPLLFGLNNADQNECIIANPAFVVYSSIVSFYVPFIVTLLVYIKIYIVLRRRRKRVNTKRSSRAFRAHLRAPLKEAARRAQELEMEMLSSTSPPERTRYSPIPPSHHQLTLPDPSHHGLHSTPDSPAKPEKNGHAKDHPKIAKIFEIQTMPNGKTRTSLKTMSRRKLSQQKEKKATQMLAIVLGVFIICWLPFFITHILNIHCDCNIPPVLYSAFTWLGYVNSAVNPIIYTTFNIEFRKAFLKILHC
smiles,measurement,setting,value
"CCCN1CCOC2c3cc(O)ccc3CCC21 (single isomer, unassigned; (+)) [PHNO, (+)-4-propyl-3,4,4a,5,6,10b-hexahydro-2H-naphtho[1,2-b][1,4]oxazin-9-ol]",Lipophilicity (Log P),"[1]; ref Wilson et al, 2005",2.1 ^d†
"CC[11CH2]N1CCc2cccc3c2C1Cc1ccc(O)c(O)c1-3 (single isomer, unassigned; (-)) [NPA, (-)-N-[11C]propyl-norapomorphine]",Lipophilicity (Log P),"[1]; ref Wilson et al, 2005",2.5 ^d†
CCN1CCC[C@H]1CNC(=O)c1cc(I)cc(OC)c1OC [Epidepride],Affinity shift Ki(i)/Ki(s),[2],2.4
same,Lipophilicity (Log kw),"[1]; ref Kessler et al, 1991",2.1 ^c‡
CCN1CCC[C@H]1CNC(=O)c1cc(Br)cc(OC)c1OC [FLB 457],Affinity shift Ki(i)/Ki(s),[2]; [7],3.0
same,Ki,[2]; [8],0.09 ± 0.02 nM
same,Ki,[2]; [9],0.03 ± 0.01 nM
same,Lipophilicity (Log kw),"[1]; ref Loc'h et al, 1996",1.9 ^b‡
C=CCN1CCC[C@H]1CNC(=O)c1cc(CCCF)cc(OC)c1OC [Fallypride],Ki,[2]; Internalized D2 receptor (Q+/MTSET+) KI(i),0.92 ± 0.31 nM
same,Ki,[2]; Surface D2 receptor (Q-/MTSET-) KI(s),0.32 ± 0.06 nM
same,Affinity shift Ki(i)/Ki(s),[2]; [7],2.9
same,Lipophilicity (Log P),"[1]; ref Laruelle, 2000",2.4 ^a†
CCN1CCC[C@H]1CNC(=O)c1c(OC)ccc(I)c1O [IBZM],Ki,[2]; [8],0.23 ± 0.11 nM
same,Ki,[2]; [9],0.19 ± 0.05 nM
CCN1CCC[C@H]1CNC(=O)c1c(OC)ccc([123I])c1O [IBZM],Affinity shift Ki(i)/Ki(s),[2]; [7],1.2
same,Lipophilicity (Log P),"[1]; ref Laruelle, 2000",2.8 ^a†
"C[N+](C)(C)CCSS(C)(=O)=O.[Br-] [MTSET, [2-(trimethylammonium)ethyl] methanethiosulfonate bromide]","[3H]NMSP binding remaining, % of the total binding",[3],10%
"CN1CN(c2ccccc2)C2(CCN(CCCC(=O)c3ccc(F)cc3)CC2)C1=O [NMSP, N-methylspiperone]",Lipophilicity (Log P),"[1]; ref Laruelle, 2000",3.3 ^a†
CCN1CCC[C@H]1CNC(=O)c1c(O)c(Cl)cc(Cl)c1OC [Raclopride],increase in the Ki at internalized receptors (decrease in affinity),[2],about 2 fold
CCN1CCCC1CNC(=O)c1cc(S(N)(=O)=O)ccc1OC (stereo not drawn) [Sulpiride],fraction of D2 receptors on the surface,[2],80.9%
same,fraction of D2 receptors on the surface (high affinity),[2],85.8% and 43.1%
same,fraction of D2 receptors with high affinity,[4],90% and 55% and 89.9%
CN(C)[C@@H]1C(O)=C(C(N)=O)C(=O)[C@@]2(O)C(O)=C3C(=O)c4c(O)cccc4[C@@](C)(O)[C@H]3C[C@@H]12 [Tetracycline],increase in GRK2 expression,[5],190 ± 24%
same,increase in arrestin3 expression,[6],538 ± 75%
